In ChEMBL document CHEMBL5131404, “Lipophilic quinolone derivatives: Synthesis and in vitro antibacterial evaluation” (2022):
Values after ≈ are worked out from the molar mass of the structure shown.

Assays:
Format in all cases: functional
[1] = tested on: Streptococcus pneumoniae; test: Antibacterial activity against Streptococcus pneumoniae ATCC 49169
Outline: (§1)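 Broth microdilution MIC following CLSI guidelines. Strains were grown on Mueller-Hinton agar beforehand. The MIC is the lowest compound concentration that inhibits bacterial growth, determined at least three times in independent experiments.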

[2] = tested on: Neisseria gonorrhoeae; test: Antibacterial activity against Neisseria gonorrhoeae ATCC 19424
Outline: (§2)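 Agar dilution MIC. Strains were cultured on GC agar with 2% v/v Vitox and 1% haemoglobin. Suspensions of 10^5 CFU/mL were spotted in duplicate onto the same supplemented GC agar containing various compound concentrations, then incubated 24-48 h at 37°C in 5% CO2. The MIC is the lowest concentration inhibiting growth, from at least three independent experiments.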

[3] = tested on: Escherichia coli; test: Antibacterial activity against Escherichia coli ATCC 35218; outline: as §1
[4] = tested on: Staphylococcus aureus; test: Antibacterial activity against Staphylococcus aureus ATCC 29213; outline: as §1
[5] = tested on: Acinetobacter baumannii; test: Antibacterial activity against Acinetobacter baumannii ATCC 19606; outline: as §1
[6] = tested on: Acinetobacter baumannii; test: Antibacterial activity against Acinetobacter baumannii 139; outline: as §1
[7] = tested on: Staphylococcus aureus; test: Antibacterial activity against methicillin-resistant Staphylococcus aureus 196
Outline: (§3)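 Strains grown on Mueller-Hinton agar. MIC by broth microdilution following CLSI guidelines, taken as the lowest concentration inhibiting bacterial growth. Determined at least three times in independent experiments.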

[8] = tested on: Pseudomonas aeruginosa; test: Antibacterial activity against Pseudomonas aeruginosa ATCC 27853; outline: as §1
[9] = tested on: Escherichia coli; test: Antibacterial activity against Escherichia coli 203; outline: as §1
[10] = tested on: Staphylococcus aureus; test: Antibacterial activity against methicillin-resistant Staphylococcus aureus 197; outline: as §3
[11] = tested on: Acinetobacter baumannii; test: Antibacterial activity against Acinetobacter baumannii 140; outline: as §1
[12] = tested on: Pseudomonas aeruginosa; test: Antibacterial activity against Pseudomonas aeruginosa 142; outline: as §1
[13] = tested on: Escherichia coli; test: Antibacterial activity against Escherichia coli 202; outline: as §1
[14] = tested on: Pseudomonas aeruginosa; test: Antibacterial activity against Pseudomonas aeruginosa 143; outline: as §1
[15] = tested on: Neisseria gonorrhoeae; test: Antibacterial activity against Neisseria gonorrhoeae Barla194; outline: as §2
[16] = tested on: Neisseria gonorrhoeae; test: Antibacterial activity against Neisseria gonorrhoeae WHO Q; outline: as §2
[17] = tested on: Neisseria gonorrhoeae; test: Antibacterial activity against Neisseria gonorrhoeae WHO G; outline: as §2
[18] = tested on: Neisseria gonorrhoeae; test: Antibacterial activity against Neisseria gonorrhoeae WHO Z; outline: as §2
[19] = tested on: Neisseria gonorrhoeae; test: Antibacterial activity against Neisseria gonorrhoeae WHO E; outline: as §2
[20] = tested on: Neisseria gonorrhoeae; test: Antibacterial activity against Neisseria gonorrhoeae WHO O; outline: as §2
[21] = tested on: Neisseria gonorrhoeae; test: Antibacterial activity against Neisseria gonorrhoeae WHO A; outline: as §2
[22] = tested on: Neisseria gonorrhoeae; test: Antibacterial activity against Neisseria gonorrhoeae WHO M
Outline: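 Agar dilution on GC agar base with 2% v/v Vitox and 1% haemoglobin containing graded compound concentrations. Suspensions at 10^5 CFU/mL spotted in duplicate. Incubation 24-48h, 37°C, 5% CO2. MIC taken as the lowest concentration inhibiting growth, determined at least three times in independent experiments.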

[23] = tested on: Neisseria gonorrhoeae; test: Antibacterial activity against Neisseria gonorrhoeae WHO C; outline: as §2
[24] = tested on: Neisseria gonorrhoeae; test: Antibacterial activity against Neisseria gonorrhoeae WHO K; outline: as §2
[25] = tested on: Neisseria gonorrhoeae; test: Antibacterial activity against Neisseria gonorrhoeae WHO B; outline: as §2

Structure (SMILES)	MIC [1]	MIC [2]	MIC [3]	MIC [4]	MIC [5]	MIC [6]	MIC [7]	MIC [8]	MIC [9]	MIC [10]	MIC [11]	MIC [12]	MIC [13]	MIC [14]	MIC [15]	MIC [16]	MIC [17]	MIC [18]	MIC [19]	MIC [20]	further results
CCCCC(CC)CN1CCN(c2c(F)cc3c(=O)c(C(=O)O)cn(C4CC4)c3c2OC)CC1 (stereo unspecified)	2 mg/L (≈ 4.22 µM)	> 32 mg/L	≥ 64 mg/L	32 mg/L (≈ 67.6 µM)	–	–	–	–	–	–	–	–	–	–	–	–	–	–	–	–	–
CCCCCCCN1CCN(c2c(F)cc3c(=O)c(C(=O)O)cn(C4CC4)c3c2OC)CC1	4 mg/L (≈ 8.7 µM)	0.25 mg/L (≈ 0.544 µM)	1 mg/L (≈ 2.18 µM)	1 mg/L (≈ 2.18 µM)	8 mg/L (≈ 17.4 µM)	4 mg/L (≈ 8.7 µM)	2 mg/L (≈ 4.35 µM)	64 mg/L (≈ 139 µM)	> 64 mg/L	8 mg/L (≈ 17.4 µM)	64 mg/L (≈ 139 µM)	> 64 mg/L	2 mg/L (≈ 4.35 µM)	> 64 mg/L	–	–	–	–	–	–	–
CCCCCCCCCCCCN1CCN(c2c(F)cc3c(=O)c(C(=O)O)cn(C4CC4)c3c2OC)CC1	4 mg/L (≈ 7.55 µM)	0.12 mg/L (≈ 0.227 µM)	64 mg/L (≈ 121 µM)	32 mg/L (≈ 60.4 µM)	64 mg/L (≈ 121 µM)	≥ 64 mg/L	≥ 64 mg/L	> 64 mg/L	> 64 mg/L	≥ 64 mg/L	64 mg/L (≈ 121 µM)	> 64 mg/L	32 mg/L (≈ 60.4 µM)	> 64 mg/L	–	–	–	–	–	–	–
CCCCCCCC(=O)N1CCN(c2c(F)cc3c(=O)c(C(=O)O)cn(C4CC4)c3c2OC)CC1	0.5 mg/L (≈ 1.03 µM)	1 mg/L (≈ 2.05 µM)	≥ 64 mg/L	1 mg/L (≈ 2.05 µM)	–	–	–	–	–	–	–	–	–	–	–	–	–	–	–	–	–
CCCCCCCCN1CCN(c2c(F)cc3c(=O)c(C(=O)O)cn(C4CC4)c3c2OC)CC1	32 mg/L (≈ 67.6 µM)	0.25 mg/L (≈ 0.528 µM)	≥ 64 mg/L	4 mg/L (≈ 8.45 µM)	16 mg/L (≈ 33.8 µM)	16 mg/L (≈ 33.8 µM)	4 mg/L (≈ 8.45 µM)	> 64 mg/L	> 64 mg/L	8 mg/L (≈ 16.9 µM)	64 mg/L (≈ 135 µM)	> 64 mg/L	2 mg/L (≈ 4.22 µM)	> 64 mg/L	128 mg/L (≈ 270 µM)	0.5 mg/L (≈ 1.06 µM)	0.25 mg/L (≈ 0.528 µM)	> 32 mg/L	0.03 mg/L (≈ 0.0633 µM)	0.03 mg/L (≈ 0.0633 µM)	MIC [21]: 0.03 mg/L (≈ 0.0633 µM); MIC [22]: 16 mg/L (≈ 33.8 µM); MIC [23]: 0.5 mg/L (≈ 1.06 µM); MIC [24]: 256 mg/L (≈ 541 µM); MIC [25]: 0.12 mg/L (≈ 0.253 µM)
CCCCCCCCCCCCCCN1CCN(c2c(F)cc3c(=O)c(C(=O)O)cn(C4CC4)c3c2OC)CC1	8 mg/L (≈ 14.3 µM)	0.12 mg/L (≈ 0.215 µM)	32 mg/L (≈ 57.4 µM)	32 mg/L (≈ 57.4 µM)	64 mg/L (≈ 115 µM)	≥ 64 mg/L	> 64 mg/L	> 64 mg/L	> 64 mg/L	> 64 mg/L	≥ 64 mg/L	> 64 mg/L	64 mg/L (≈ 115 µM)	> 64 mg/L	–	–	–	–	–	–	–
CCCCCCCCCN1CCN(c2c(F)cc3c(=O)c(C(=O)O)cn(C4CC4)c3c2OC)CC1	2 mg/L (≈ 4.1 µM)	0.25 mg/L (≈ 0.513 µM)	8 mg/L (≈ 16.4 µM)	8 mg/L (≈ 16.4 µM)	64 mg/L (≈ 131 µM)	64 mg/L (≈ 131 µM)	≥ 64 mg/L	> 64 mg/L	> 64 mg/L	> 64 mg/L	64 mg/L (≈ 131 µM)	≥ 64 mg/L	8 mg/L (≈ 16.4 µM)	≥ 64 mg/L	–	–	–	–	–	–	–
CCCCCCCCCCN1CCN(c2c(F)cc3c(=O)c(C(=O)O)cn(C4CC4)c3c2OC)CC1	> 64 mg/L	0.12 mg/L (≈ 0.239 µM)	≥ 32 mg/L	32 mg/L (≈ 63.8 µM)	64 mg/L (≈ 128 µM)	≥ 64 mg/L	≥ 64 mg/L	> 64 mg/L	> 64 mg/L	> 64 mg/L	64 mg/L (≈ 128 µM)	> 64 mg/L	≥ 64 mg/L	> 64 mg/L	256 mg/L (≈ 510 µM)	2 mg/L (≈ 3.99 µM)	8 mg/L (≈ 15.9 µM)	≥ 64 mg/L	0.25 mg/L (≈ 0.498 µM)	1 mg/L (≈ 1.99 µM)	MIC [21]: 0.5 mg/L (≈ 0.997 µM); MIC [22]: ≥ 64 mg/L; MIC [23]: 1 mg/L (≈ 1.99 µM); MIC [24]: 256 mg/L (≈ 510 µM); MIC [25]: 1 mg/L (≈ 1.99 µM)
CCOCCOCCN1CCN(c2c(F)cc3c(=O)c(C(=O)O)cn(C4CC4)c3c2OC)CC1	1 mg/L (≈ 2.09 µM)	2 mg/L (≈ 4.19 µM)	0.5 mg/L (≈ 1.05 µM)	0.5 mg/L (≈ 1.05 µM)	–	–	–	–	–	–	–	–	–	–	–	–	–	–	–	–	–
CCCCCCCCCCCN1CCN(c2c(F)cc3c(=O)c(C(=O)O)cn(C4CC4)c3c2OC)CC1	8 mg/L (≈ 15.5 µM)	0.5 mg/L (≈ 0.97 µM)	16 mg/L (≈ 31 µM)	32 mg/L (≈ 62.1 µM)	64 mg/L (≈ 124 µM)	≥ 64 mg/L	64 mg/L (≈ 124 µM)	> 64 mg/L	> 64 mg/L	≥ 64 mg/L	64 mg/L (≈ 124 µM)	> 64 mg/L	≥ 64 mg/L	> 64 mg/L	–	–	–	–	–	–	–
O=C(O)c1cn(C2CC2)c2cc(N3CCNCC3)c(F)cc2c1=O [CIPROFLOXACIN]	–	0.004 mg/L (≈ 0.0121 µM)	–	0.25 mg/L (≈ 0.754 µM)	0.5 mg/L (≈ 1.51 µM)	> 32 mg/L	> 32 mg/L	–	> 32 mg/L	> 32 mg/L	> 32 mg/L	> 32 mg/L	–	> 32 mg/L	32 mg/L (≈ 96.6 µM)	0.008 mg/L (≈ 0.0241 µM)	0.125 mg/L (≈ 0.377 µM)	> 32 mg/L	0.002 mg/L (≈ 0.00604 µM)	0.004 mg/L (≈ 0.0121 µM)	MIC [21]: 0.002 mg/L (≈ 0.00604 µM); MIC [22]: 2 mg/L (≈ 6.04 µM); MIC [23]: 0.004 mg/L (≈ 0.0121 µM); MIC [24]: ≥ 32 mg/L; MIC [25]: 0.008 mg/L (≈ 0.0241 µM)
COc1c(N2C[C@@H]3CCCN[C@@H]3C2)c(F)cc2c(=O)c(C(=O)O)cn(C3CC3)c12 [MOXIFLOXACIN]	0.06 mg/L (≈ 0.149 µM)	0.06 mg/L (≈ 0.149 µM)	–	0.06 mg/L (≈ 0.149 µM)	0.25 mg/L (≈ 0.623 µM)	2 mg/L (≈ 4.98 µM)	0.5 mg/L (≈ 1.25 µM)	1 mg/L (≈ 2.49 µM)	–	1 mg/L (≈ 2.49 µM)	4 mg/L (≈ 9.96 µM)	8 mg/L (≈ 19.9 µM)	0.5 mg/L (≈ 1.25 µM)	16 mg/L (≈ 39.9 µM)	16 mg/L (≈ 39.9 µM)	0.016 mg/L (≈ 0.0399 µM)	0.03 mg/L (≈ 0.0747 µM)	2 mg/L (≈ 4.98 µM)	0.004 mg/L (≈ 0.00996 µM)	0.016 mg/L (≈ 0.0399 µM)	MIC [21]: 0.004 mg/L (≈ 0.00996 µM); MIC [22]: 2 mg/L (≈ 4.98 µM); MIC [23]: 0.016 mg/L (≈ 0.0399 µM); MIC [24]: 2 mg/L (≈ 4.98 µM); MIC [25]: 0.008 mg/L (≈ 0.0199 µM)
